In publication PMC8562596 (Biochemistry, 2016):
Values joined by “and” are separate entries in the source; they are usually repeats but may differ in a detail not shown here. Equal entries are not always repeated. Where two headings read alike, the source gives them in different places. Marks after values point to notes of the source that are not given here. Blank lines part the entries; values can stand above or below the compound they belong to. Non-standard residues stand in square brackets, D forms with d. Residues, ends and D or L forms follow the SMILES beside them. 2Nal = N[C@@H](Cc1ccc2ccccc2c1)C(=O)O

What was measured:
[1] = Calcein release from LUVs; conditions: 20 μM peptide (Triton X-100 at 1%), over a 30-min period; Triton X-100 = 100%
Method in brief: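 Large unilamellar vesicles with a lipid composition mimicking the late endosomal membrane were loaded with the small-molecule dye calcein. They were then exposed to the cyclic peptide, and release of calcein from the vesicles was followed.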

HeLa cells [2] = assay: Apparent endosomal escape efficiency; format: cell-based; conditions: for Apparent Endosomal Escape (γ, %): γ=(MFI^NF/MFI^Rho) of CPP over that of CPP 1 ×100%, 5 μM, 2 h
Method in brief: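 HeLa cells were seeded at 1.5 × 10^5 per well and grown overnight, then given 5 μM peptide for 2 h at 37 °C in medium. Separate peptide preparations were labelled with pH-sensitive naphthofluorescein or with rhodamine B through a miniPEG linker. Cells were DPBS-washed, trypsinised, pelleted and resuspended in DPBS for flow cytometry. NF used 633-nm excitation (APC channel) and Rho used 561-nm excitation (PE channel). γ is the NF/Rho mean-fluorescence ratio normalised to the reference peptide.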

HeLa cells [3] = assay: Cellular uptake of FITC-labeled peptides, flow cytometry; format: cell-based; conditions: 9 vs cFΦR4, 11 vs 6, 12 vs 7, 5 μM, 2 h
Method in brief: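 Peptides carried an extra lysine on the Gln side chain, FITC-labelled at that lysine. HeLa cells were seeded at 1.5 × 10^5 per well, grown overnight and given 5 μM peptide for 2 h in culture medium. Cells were DPBS-washed twice, trypsin-detached, pelleted at 250G for 5 min, washed and resuspended in DPBS. Flow cytometry used 488-nm excitation and the FITC channel.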

[4] = mouse, in vivo
HeLa cells [5] = assay: Uptake of Rho-labeled CPPs under ATP depletion or at 4 °C, flow cytometry; format: cell-based
HeLa cells [6] = assay: Cytosolic entry of R9^NF in presence of unlabeled CPP, flow cytometry; format: cell-based; conditions: 5 μM unlabeled CPP
Method in brief: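 HeLa cells seeded at 1.5 × 10^5 per well, grown overnight, then exposed to naphthofluorescein-labeled R9 with or without 5 μM unlabeled cyclic CPP for 2 h in culture medium. Cells were washed twice with DPBS, detached with 0.25% trypsin, pelleted at 250G for 5 min, washed, resuspended in DPBS and read by flow cytometry for cytosolic NF fluorescence.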

[7] = determined by fluorescence correlation spectroscopy; ref [42]; cited from earlier work
HeLa cells [8] = conditions: NF-labeled, relative to CPP 1 (100%), ref [40]; cited from earlier work
HeLa cells [9] = conditions: relative to CPP 1 (100%); ref [40]; cited from earlier work
HeLa cells [10] = conditions: Rho-labeled, relative to CPP 1 (100%), ref [40]; cited from earlier work

Compound: penetratin
- Calcein dye release from LUVs [1]: 23%

- oral bioavailability [4]: demonstrated oral bioavailability
Compound: cyclo(fΦRrRrQ) [CPP 9]
- Endosomal escape efficiency, fold relative to cFΦR4 (HeLa cells [2]): 2.0 fold
- Apparent Endosomal Escape (γ, %) (HeLa cells [2]): 202 ± 20%
- CPP activity (FITC uptake), fold more active than stereoisomer (HeLa cells [3]): 6 fold
- Decrease of total cellular uptake efficiency by energy depletion (HeLa cells [5]; ATP depletion with sodium azide and 2-deoxyglucose): ~ 80%
- Reduction of cellular entry at 4 °C (HeLa cells [5]; incubation at 4 °C): ≥ 95%

Compound: cyclo(FfΦRrRrQ) [CPP 12]
- Endosomal escape efficiency, fold relative to cFΦR4 (HeLa cells [2]): 4.0 fold
- Apparent Endosomal Escape (γ, %) (HeLa cells [2]): 402 ± 48%
- Effect on the cytosolic entry of R9^NF (HeLa cells [6]): minimal effect

Compound: Triton X-100
- Calcein dye release from LUVs [1]: 100%

Compound: RRRRRRRRR [R9, nonaarginine]
- Apparent Endosomal Escape (γ, %) (HeLa cells [2]): 40 ± 5%
- Calcein dye release from LUVs [1]: 1%
- Cytosolic Delivery Efficiency (%) [7]: 4.4%

Compound: N=C(N)NCCC[C@@H]1NC(=O)[C@H](CCCNC(=N)N)NC(=O)[C@H](CCCNC(=N)N)NC(=O)[C@H](Cc2ccc3ccccc3c2)NC(=O)[C@H](Cc2ccccc2)NC(=O)[C@H](CCC(N)=O)NC(=O)[C@H](CCCNC(=N)N)NC1=O [CPP 1, cyclo(FΦRRRRQ)] (cyclo(F[2Nal]RRRRQ))
- Apparent Endosomal Escape (γ, %) (HeLa cells [2]): 100%

Compound: YGRKKRRQRRR [Tat]
- Cytosolic Entry (MFI^NF, %) (HeLa cells [8]): 9.9 ± 1.7 ^b %
- Apparent Endosomal Escape (γ, %) (HeLa cells [9]): 23 ± 4 ^b %
- Cytosolic Delivery Efficiency (%) [7]: 2.0% and 2.0 ^c %
- Total Cellular Uptake (MFI^Rho, %) (HeLa cells [10]): 43 ± 3 ^b %
